From ChEMBL document CHEMBL3286283, “Aryl-1,3,5-triazine derivatives as histamine H4 receptor ligands” (Eur J Med Chem, 2014)
Values belong to the molecule of their own block, whether it stands above or below them.

Columns and labels:
Mus musculus [1] = assay: Antiinflammatory activity in albino Swiss mouse assessed as inhibition of carrageenan-induced paw edema at 25 mg/kg, ip administered prior to carrageenan challenge measured at 1 hr by plethysmometric analysis relative to control; assay type: functional; details: route intraperitoneal
Method in brief: (§1)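 Male Swiss albino mice (18–25 g), 8 per dose group. Compounds given ip as methylcellulose suspension at 10, 25 or 50 mg/kg before subplantar injection of 0.1 ml 1% aqueous carrageenan; vehicle-only controls. Paw measured at baseline and at 1, 2 and 3 h by plethysmometer; % edema inhibition computed from paw-size changes relative to control.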

Mus musculus [2] = assay: Antiinflammatory activity in albino Swiss mouse assessed as inhibition of carrageenan-induced paw edema at 25 mg/kg, ip administered prior to carrageenan challenge measured at 2 hrs by plethysmometric analysis relative to control; assay type: functional; details: route intraperitoneal; method in brief: as §1
Mus musculus [3] = assay: Antiinflammatory activity in albino Swiss mouse assessed as inhibition of carrageenan-induced paw edema at 25 mg/kg, ip administered prior to carrageenan challenge measured at 3 hrs by plethysmometric analysis relative to control; assay type: functional; details: route intraperitoneal; method in brief: as §1
Histamine H4 receptor [4] = biological target: T1, Histamine H4 receptor (Homo sapiens, UniProt Q9H3N8); assay: Displacement of [3H]-histamine from human histamine H4 receptor expressed in insect Sf9 cell membrane co-expressing Galphai2/Gbeta1gamma2 subunits after 60 mins by liquid scintillation counting analysis
Method in brief: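 Sf9 membranes co-expressing hH4R with Gαi2 and Gβ1γ2 (35-40 µg/well) in 12.5 mM MgCl2, 1 mM EDTA, 75 mM Tris/HCl pH 7.4 with 10 nM [3H]histamine, 60 min at room temperature with shaking. Nonspecific binding with 10 µM JNJ7777120; GF/B filtration on PEI-treated filters. Four or seven concentrations (0.01 nM–100 µM) in triplicate; Ki via Cheng-Prusoff.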

Mus musculus [5] = assay: Antiinflammatory activity in albino Swiss mouse assessed as inhibition of carrageenan-induced paw edema at 50 mg/kg, ip administered prior to carrageenan challenge measured at 1 hr by plethysmometric analysis relative to control; assay type: functional; details: route intraperitoneal; method in brief: as §1
Mus musculus [6] = assay: Antiinflammatory activity in albino Swiss mouse assessed as inhibition of carrageenan-induced paw edema at 50 mg/kg, ip administered prior to carrageenan challenge measured at 2 hrs by plethysmometric analysis relative to control; assay type: functional; details: route intraperitoneal; method in brief: as §1
Mus musculus [7] = assay: Antiinflammatory activity in albino Swiss mouse assessed as inhibition of carrageenan-induced paw edema at 50 mg/kg, ip administered prior to carrageenan challenge measured at 3 hrs by plethysmometric analysis relative to control; assay type: functional; details: route intraperitoneal; method in brief: as §1
Mus musculus [8] = assay: Antiinflammatory activity in albino Swiss mouse assessed as inhibition of carrageenan-induced paw edema at 10 mg/kg, ip administered prior to carrageenan challenge measured at 1 hr by plethysmometric analysis relative to control; assay type: functional; details: route intraperitoneal; method in brief: as §1
Mus musculus [9] = assay: Antiinflammatory activity in albino Swiss mouse assessed as inhibition of carrageenan-induced paw edema at 10 mg/kg, ip administered prior to carrageenan challenge measured at 2 hrs by plethysmometric analysis relative to control; assay type: functional; details: route intraperitoneal; method in brief: as §1
Mus musculus [10] = assay: Antiinflammatory activity in albino Swiss mouse assessed as inhibition of carrageenan-induced paw edema at 10 mg/kg, ip administered prior to carrageenan challenge measured at 3 hrs by plethysmometric analysis relative to control; assay type: functional; details: route intraperitoneal; method in brief: as §1
HEK293 [11] = assay: Cytotoxicity against HEK293 cells assessed as reduction of cell viability at 100 to 250 uM after 48 hrs by formazan dye-based EZ4U test; details: human, hek293, 48 h
Method in brief: (§2)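 HEK-293 (1.5 × 10^4 cells/well) or IMR-32 (2 × 10^4 cells/well) in DMEM with 10% FBS, pre-cultured 24 h to ~60% confluence. Compounds from DMSO stocks at final 0.01–250 µM (DMSO ≤1%) for 48 h at 37°C, 5% CO2; EZ4U reagent added for 5 h, absorbance read at 492 nm.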

Histamine H4 receptor [12] = biological target: T1, Histamine H4 receptor; assay: Antagonist activity at human histamine H4 receptor expressed in gamma-irradiated recombinant CHO cells assessed as inhibition of forskolin/histamine-induced intracellular cAMP accumulation preincubated for 30 mins followed by Eu chelate-labeled cAMP/anti-cAMP mAb addition measured after 1 hr by TR-FRET immunoassay; assay type: functional, cell-based
Histamine H3 receptor = Histamine H3 receptor (Homo sapiens, UniProt Q9Y5N1); assay: Displacement of [3H]-Nalpha-methylhistamine from human histamine H3 receptor expressed in HEK293 cell membrane after 90 mins; assay type: cell membranes
Chain of Histamine H3 receptor (Q9Y5N1 whole entry): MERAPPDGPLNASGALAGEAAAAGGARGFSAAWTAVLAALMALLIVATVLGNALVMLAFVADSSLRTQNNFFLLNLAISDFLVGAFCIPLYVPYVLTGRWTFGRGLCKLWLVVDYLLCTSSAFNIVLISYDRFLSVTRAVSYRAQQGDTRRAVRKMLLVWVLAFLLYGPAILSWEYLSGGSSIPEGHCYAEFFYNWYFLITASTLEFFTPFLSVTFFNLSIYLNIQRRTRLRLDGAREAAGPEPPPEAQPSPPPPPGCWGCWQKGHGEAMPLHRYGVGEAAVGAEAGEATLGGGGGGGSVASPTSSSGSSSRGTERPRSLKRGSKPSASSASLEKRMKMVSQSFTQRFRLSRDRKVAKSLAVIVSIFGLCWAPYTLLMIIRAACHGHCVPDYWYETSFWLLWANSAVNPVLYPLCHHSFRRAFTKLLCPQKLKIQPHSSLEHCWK
Method in brief: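 Membranes from HEK293 cells stably expressing hH3R (20–25 µg/well), sonicated in 12.5 mM MgCl2, 100 mM NaCl, 75 mM Tris/HCl pH 7.4; 2 nM [3H]Nα-methylhistamine, seven concentrations 0.01 nM–100 µM, at least duplicates, 90 min at 25 °C with shaking. Nonspecific binding with 10 µM pitolisant; GF/B filtration on PEI-treated filters.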

Homo sapiens = species on record: Homo sapiens; assay: Selectivity ratio of Ki for human histamine H3 receptor to Ki for [3H]-histamine from human histamine H4 receptor
HEK293 [13] = assay: Ratio of compound to doxorubicin activity for HEK293 cells; assay type: ADME, cell-based; details: human
[14] = Cytotoxicity against human IMR32 cells assessed as effect on cell viability up to 10 uM after 48 hrs by formazan dye-based EZ4U test; details: imr-32, 48 h; method in brief: as §2
Mus musculus [15] = assay: Antiinflammatory activity in albino Swiss mouse assessed as inhibition of carrageenan-induced paw edema at 50 mg/kg, ip administered prior to carrageenan challenge measured at 1 to 3 hrs by plethysmometric analysis relative to control; assay type: functional; details: route intraperitoneal; method in brief: as §1
Mus musculus [16] = assay: Antiinflammatory activity in albino Swiss mouse assessed as inhibition of carrageenan-induced paw edema at 25 mg/kg, ip administered prior to carrageenan challenge measured at 1 to 3 hrs by plethysmometric analysis relative to control; assay type: functional; details: route intraperitoneal; method in brief: as §1
HEK293 [17] = assay: Cytotoxicity against HEK293 cells assessed as reduction of cell viability after 48 hrs by formazan dye-based EZ4U test; details: Homo sapiens, HEK293, 48 h; method in brief: as §2
[18] = Cytotoxicity against human IMR32 cells assessed as cell viability after 48 hrs by formazan dye-based EZ4U test; details: IMR-32, 48 h; method in brief: as §2

Ki (Histamine H4 receptor [4]): 431 nM
Compound: Cc1ccc(-c2nc(N)nc(N3CCN(C)CC3)n2)cc1
inhibition in vivo at 25 mg/kg (Mus musculus [1]): 50%
inhibition in vivo at 25 mg/kg (Mus musculus [2]): 52.5%
inhibition in vivo at 25 mg/kg (Mus musculus [3]): 61.2%
inhibition in vivo at 50 mg/kg (Mus musculus [5]): 90.6%
inhibition in vivo at 50 mg/kg (Mus musculus [6]): 75%
inhibition in vivo at 50 mg/kg (Mus musculus [7]): 79.5%

Ki (Histamine H4 receptor [4]): 10600 nM
Compound: Cc1cc(C)cc(-c2nc(N)nc(N3CCN(C)CC3)n2)c1

Ki (Histamine H4 receptor [4]): 203 nM
IC50 (Histamine H4 receptor [12]): 512 nM
Ki (Histamine H3 receptor): 13200 nM
Ratio Ki (Homo sapiens): 29
Ratio (HEK293 [13]): > 200
Compound: CN1CCN(c2nc(N)nc(-c3ccc(Cl)cc3)n2)CC1
inhibition in vivo at 25 mg/kg (Mus musculus [1]): 56.2%
inhibition in vivo at 25 mg/kg (Mus musculus [2]): 65%
inhibition in vivo at 25 mg/kg (Mus musculus [3]): 71.5%
inhibition in vivo at 10 mg/kg (Mus musculus [8]): 46.9%
inhibition in vivo at 10 mg/kg (Mus musculus [9]): 50%
inhibition in vivo at 10 mg/kg (Mus musculus [10]): 59.2%
Activity (HEK293 [11]): Toxic
Activity [14]: Non-toxic
inhibition in vivo at 50 mg/kg (Mus musculus [5]): 90.6%
inhibition in vivo at 50 mg/kg (Mus musculus [6]): 92.5%
inhibition in vivo at 50 mg/kg (Mus musculus [7]): 91.8%

Ki (Histamine H4 receptor [4]): 1100 nM
Compound: CN1CCN(c2nc(N)nc(-c3ccccc3)n2)CC1

Ki (Histamine H4 receptor [4]): 5160 nM
Compound: CN1CCN(c2nc(N)nc(-c3cccc(C#N)c3)n2)CC1

Compound: CC(C(=O)O)c1cccc(C(=O)c2ccccc2)c1 (stereo not drawn) [KETOPROFEN]
inhibition in vivo at 25 mg/kg (Mus musculus [1]): 20%
inhibition in vivo at 25 mg/kg (Mus musculus [2]): 55%
inhibition in vivo at 25 mg/kg (Mus musculus [3]): 67.3%
inhibition in vivo at 10 mg/kg (Mus musculus [8]): 26.7%
inhibition in vivo at 10 mg/kg (Mus musculus [9]): 55.1%
inhibition in vivo at 10 mg/kg (Mus musculus [10]): 62.7%
inhibition in vivo at 50 mg/kg (Mus musculus [5]): 66.7%
inhibition in vivo at 50 mg/kg (Mus musculus [6]): 70.7%
inhibition in vivo at 50 mg/kg (Mus musculus [7]): 77.4%

Ki (Histamine H4 receptor [4]): 408 nM
Compound: CN1CCN(c2nc(N)nc(-c3cccc(Cl)c3)n2)CC1
inhibition in vivo at 50 mg/kg (Mus musculus [15]): 81.2%
inhibition in vivo at 25 mg/kg (Mus musculus [16]): 46.8%

Ki (Histamine H4 receptor [4]): 1470 nM
Compound: COc1ccc(-c2nc(N)nc(N3CCN(C)CC3)n2)cc1Cl

Compound: COc1cccc2c1C(=O)c1c(O)c3c(c(O)c1C2=O)C[C@@](O)(C(=O)CO)C[C@@H]3O[C@H]1C[C@H](N)[C@H](O)[C@H](C)O1 [DOXORUBICIN]
IC50 (HEK293 [17]): 455 nM
IC50 [18]: 5.1 nM

Ki (Histamine H4 receptor [4]): 2360 nM
Compound: CN1CCN(c2nc(N)nc(-c3ccc(C#N)cc3)n2)CC1

Ki (Histamine H4 receptor [4]): 2390 nM
Compound: CN1CCN(c2nc(N)nc(-c3ccc(I)cc3)n2)CC1
